Type in all cases: functional, cell-based
The test system of experiment [1] is SK-N-SH. In words: Cytotoxicity against human SK-N-SH cells after 72 hrs by MTT assay. In outline: (§1)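 Cells grown in DMEM with 10% FBS at 37 °C, 5% CO2. 2000 cells per well in 96-well plates, allowed to adhere. Compounds were dissolved in DMSO, diluted in medium and added at 0–30 µM, 8 wells per concentration, for 72 h. MTT at 0.5 mg/mL for 4 h, then DMSO solubilization and absorbance at 490 nm. IC50 from concentration plots; at least 2 independent assays.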

The subject of experiment [2] is MCF7. In words: Cytotoxicity against human MCF7 cells after 72 hrs by MTT assay. The settings on record: MCF7, 72 h. An outline of the steps: as §1
Another experiment has as its system HeLa. The experiment can be described thus: Cytotoxicity against human HeLa cells after 72 hrs by MTT assay. An outline of the steps: as §1
Experiment [3] deals with MCF7. The experiment can be described thus: Cell cycle arrest in human MCF7 cells assessed as G2 phase accumulation.
Experiment [4] deals with SK-N-SH. The experiment can be described thus: Cell cycle arrest in human SK-N-SH cells assessed as G1 phase accumulation.

From ChEMBL document CHEMBL1143914, “Synthesis and cytotoxic activity of diosgenyl saponin analogues” (Bioorg Med Chem, 2008) come the findings set out here.

Molecules are shown by their SMILES. Activity calls are given as the source filed them. The rule behind the calls is not given here.

Take `C[C@@H]1CC[C@@]2(OC1)O[C@H]1C[C@H]3[C@@H]4CC=C5C[C@@H](O[C@@H]6O[C@H](CO)[C@@H](O)[C@H](O)[C@H]6NC(=O)CCC(=O)O)CC[C@]5(C)[C@H]4CC[C@]3(C)[C@H]1[C@@H]2C`: the 50% inhibitory concentration (IC50) in the experiment with SK-N-SH [1] is 14.1 µM; in the experiment on MCF7 [2], 22 µM; in the experiment with HeLa, 13.9 µM.
Consider `C[C@@H]1CC[C@@]2(OC1)O[C@H]1C[C@H]3[C@@H]4CC=C5C[C@@H](O[C@@H]6O[C@H](CO)[C@@H](O)[C@H](O)[C@H]6NC(=O)c6ccccc6)CC[C@]5(C)[C@H]4CC[C@]3(C)[C@H]1[C@@H]2C`, for which the result with MCF7 [3] and in the experiment on SK-N-SH [4] was Active. Moreover, the IC50 amounted to 14.9 µM in the experiment with SK-N-SH [1], 19.4 µM with MCF7 [2] and 18 µM in the experiment with HeLa.
For the compound `CC(=O)N[C@H]1[C@H](O[C@H]2CC[C@@]3(C)C(=CC[C@H]4[C@@H]5C[C@@H]6O[C@]7(CC[C@@H](C)CO7)[C@@H](C)[C@@H]6[C@@]5(C)CC[C@@H]43)C2)O[C@H](CO)[C@@H](O)[C@@H]1O`, the IC50 stood at 11.6 µM in the experiment on SK-N-SH [1], 18.3 µM in the experiment on MCF7 [2] and 21.5 µM in the experiment with HeLa.
For the compound `C[C@@H]1CC[C@@]2(OC1)O[C@H]1C[C@H]3[C@@H]4CC=C5C[C@@H](O[C@H]6O[C@@H](CO)[C@H](O)[C@@H](O)[C@@H]6NC(=O)CCCCC(=O)N[C@H]6[C@H](O[C@H]7CC[C@@]8(C)C(=CC[C@H]9[C@@H]%10C[C@@H]%11O[C@]%12(CC[C@@H](C)CO%12)[C@@H](C)[C@@H]%11[C@@]%10(C)CC[C@@H]98)C7)O[C@H](CO)[C@@H](O)[C@@H]6O)CC[C@]5(C)[C@H]4CC[C@]3(C)[C@H]1[C@@H]2C`, the half-inhibitory concentration (IC50) is 19.5 µM with SK-N-SH [1], 19.2 µM in the experiment on MCF7 [2] and above 20 µM in the experiment with HeLa.
On to `CC(=O)N[C@@H](C)C(=O)N[C@H]1[C@H](O[C@H]2CC[C@@]3(C)C(=CC[C@H]4[C@@H]5C[C@@H]6O[C@]7(CC[C@@H](C)CO7)[C@@H](C)[C@@H]6[C@@]5(C)CC[C@@H]43)C2)O[C@H](CO)[C@@H](O)[C@@H]1O`, for which the IC50 in the experiment on SK-N-SH [1] was found to be 15.3 µM; in the experiment on MCF7 [2], 11 µM; in the experiment on HeLa, 20 µM.
On the same counts, the results for `C[C@@H]1CC[C@@]2(OC1)O[C@H]1C[C@H]3[C@@H]4CC=C5C[C@@H](O[C@@H]6O[C@H](CO)[C@@H](O)[C@H](O)[C@H]6NC(=O)CCCCC(=O)O)CC[C@]5(C)[C@H]4CC[C@]3(C)[C@H]1[C@@H]2C` are 16.3 µM, 11.3 µM and above 20 µM.
For the compound `C[C@@H]1CC[C@@]2(OC1)O[C@H]1C[C@H]3[C@@H]4CC=C5C[C@@H](O[C@@H]6O[C@H](CO)[C@@H](O)[C@H](O)[C@H]6NC(=O)CCCCC6CCSS6)CC[C@]5(C)[C@H]4CC[C@]3(C)[C@H]1[C@@H]2C` (stereo partly drawn) [ALPHA LIPOYL], the IC50 was found to be 4.8 µM in the experiment with SK-N-SH [1], 6.9 µM in the experiment with MCF7 [2] and 7.3 µM with HeLa.
